The values that follow come from ChEMBL document CHEMBL1124751, “Synthesis of perfluoroalkylated xylitol ethers and esters: new surfactants for biomedical uses” (J Med Chem, 1990).

In series [1] the test system is Mus musculus. The series can be described thus: Toxicity in mice when dispersed in Pluronic F-68 in […] aqueous NaCl of 50 g/15 g per L at the concentration of 1187 mg/kg body weight. It is filed as functional. A digest of the protocol: (§1)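 Single tail-vein injection into mice of about 20 g, about 0.5 mL (25 mL/kg body weight) per animal. The test article was a solution or dispersion of surfactant in Pluronic F-68, given as g compound/g Pluronic per L, in 9‰ aqueous NaCl. Symptoms, behavior, mortality and body-weight gain were recorded for 80 days after injection. Survival was reported as survivors/injected in a series of 10 mice.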

Series [2] can be described thus: Viability inhibition towards Namalva Lymphoblastoid Cell Culture at the concentration of 0.1 g/L. It is filed as functional. In a few lines:
(§2)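 Namalva lymphoblastoid suspension culture (RPMI with 10% fetal calf serum, 37 °C, 7% CO2). 2 mL medium at about 3.10^5 cells/mL was mixed with 2 mL test solution, in five flasks, with a reference series in parallel. Cells were counted after 4 days of incubation, and viability was read by Trypan Blue exclusion. Results are % vs controls.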

A short description of series [3]: Viability inhibition towards Namalva Lymphoblastoid Cell Culture at the concentration of 0.05 g/L after dispersion in pluronic F-68. It is filed as functional. A digest of the protocol:
as §2

A short description of series [4]: Solubility was determined. The class given is physicochemical.
The nature of series [5]: Percent hemolysis for an erythrocyte suspension at 1% hemocrait at the concentration of 20 g/ L. The class given is functional, Homo sapiens. A digest of the protocol:
(§3)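 Washed human red cells at 1% hematocrit (8-9 × 10^7 cells/mL) in phosphate saline pH 7.4 were mixed 1:1 with surfactant/Pluronic F-68 dispersion in 9‰ NaCl and shaken 1 h at 37 °C. After centrifugation, supernatant hemoglobin was read at 540 nm. % hemolysis = 100 (OD_test − OD_NaCl)/(OD_H2O − OD_NaCl), with 9‰ NaCl as the 0% control and water as the 100% control.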

Series [6] is described as follows: Percent hemolysis for an erythrocyte suspension at 1% hemocrait at the concentration of 10 g/ L. The class given is functional, Homo sapiens. In a few lines:
as §3

Series [7] in a line: Growth and viability inhibition towards Namalva Lymphoblastoid Cell Culture at the concentration of 0.05 g/L after dispersion in pluronic F-68. The class given is functional.
A short description of series [8]: Percent hemolysis for an erythrocyte suspension at 1% hemocrait at the concentration of 10 g/1g per L. It is filed as functional, Homo sapiens. A digest of the protocol: as §3
Series [9] is described as follows: Hemolytic effect on human red blood cells when dispersed in Pluronic F-68 at the concentration of 40 g/20 g per L. It is filed as functional. A digest of the protocol: (§4)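 Human erythrocytes were freed of plasma and buffy coat (3300 rpm, 10 min, 10 °C), washed three times in isotonic phosphate saline pH 7.4, then suspended at 1% hematocrit. 2 mL suspension plus an equal volume of surfactant dispersion in Pluronic F-68 / 9‰ NaCl (g compound/g Pluronic per L) was shaken 1 h at 37 °C. Hemolysis was scored visually (0 to ++++).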

Series [10] is described as follows: Percent hemolysis for an erythrocyte suspension at 1% hemocrait at the concentration of 20 g/10 g per L. It is filed as functional, Homo sapiens. A digest of the protocol: as §3
Series [11] has as its system Mus musculus. The series can be described thus: Toxicity in mice when dispersed in Pluronic F-68 in […] aqueous NaCl of 42 g/22 g per L at the concentration of 1035 mg/kg body weight. The class given is functional. A digest of the protocol: as §1
Series [12] can be described thus: Growth inhibition towards Namalva Lymphoblastoid Cell Culture at the concentration of 0.1 g/L. The class given is functional. A digest of the protocol:
as §2

Series [13] concerns Mus musculus. The series can be described thus: Toxicity in mice when dispersed in Pluronic F-68 in […] aqueous NaCl of 20 g/10 g per L at the concentration of 455,mg/Kg body weight. The class given is functional. In a few lines:
as §1

A short description of series [14]: Hemolytic effect on human red blood cells when dispersed in Pluronic F-68 at the concentration of 10 g/1g per L. The class given is functional. In a few lines:
as §4

A short description of series [15]: Growth and viability inhibition towards Namalva Lymphoblastoid Cell Culture after resowing at the concentration of 0.1 g/L. It is filed as functional. In a few lines: (§5)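 Namalva lymphoblastoid cells in suspension (RPMI, 10% fetal calf serum, 37 °C, 7% CO2). Five flasks per test, each with 2 mL medium at about 3.10^5 cells/mL plus 2 mL test solution, alongside a reference series. After 4 days the compound was removed. Cells were washed and resown in 4 mL medium, and growth and viability were reported as % vs controls.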

Series [16] in a line: Growth inhibition towards Namalva Lymphoblastoid Cell Culture at the concentration of 0.05 g/L after dispersion in pluronic F-68. It is filed as functional. The note with it: in the assay text read “concentration of 0.1 g/L” for “concentration of 0.05 g/L”. In a few lines: as §2
Series [17] is described as follows: Hemolytic effect on human red blood cells when dispersed in Pluronic F-68 at the concentration of 20 g/10 g per L. The class given is functional. A digest of the protocol:
as §4

Series [18] concerns Mus musculus. The series can be described thus: Toxicity in mice when dispersed in Pluronic F-68 in […] aqueous NaCl of 15 g/3.73g per L at the concentration of 371 mg/kg body weight. The class given is functional. A digest of the protocol: as §1
Series [19] in a line: Growth inhibition towards Namalva Lymphoblastoid Cell Culture at the concentration of 0.1 g/L and after detoxification on anionic exchanger. It is filed as functional. In a few lines: as §2
The nature of series [20]: Growth and viability inhibition towards Namalva Lymphoblastoid Cell Culture after resowing at the concentration of 0.1 g/L and after detoxification on anionic exchanger. It is filed as functional. A digest of the protocol: as §5
The nature of series [21]: Growth and viability inhibition towards Namalva Lymphoblastoid Cell Culture after resowing at the concentration of 0.2 g/L. It is filed as functional. A digest of the protocol:
as §5

Series [22] in a line: Viability inhibition towards Namalva Lymphoblastoid Cell Culture at the concentration of 0.2 g/L. It is filed as functional. In a few lines: as §2
Series [23] is described as follows: Viability inhibition towards Namalva Lymphoblastoid Cell Culture at the concentration of 0.1 g/L and after detoxification on anionic exchanger. It is filed as functional. A digest of the protocol:
as §2

Series [24] is described as follows: Hemolytic effect on human red blood cells when dispersed in Pluronic F-68 at the concentration of 40 g/10 g per L. It is filed as functional. A digest of the protocol:
as §4

A short description of series [25]: Growth inhibition towards Namalva Lymphoblastoid Cell Culture at the concentration of 0.2 g/L. It is filed as functional. In a few lines: as §2
Series [26] deals with Mus musculus. The series can be described thus: Toxicity in mice when dispersed in Pluronic F-68 in […] aqueous NaCl of 40 g/10 g per L at the concentration of 1034 mg/kg body weight. The class given is functional.
Series [27] concerns Mus musculus. The series can be described thus: Toxicity in mice when dispersed in Pluronic F-68 in […] aqueous NaCl of 20 g/5 g per L at the concentration of 491 mg/kg body weight. The class given is functional. A digest of the protocol:
as §1

Series [28] can be described thus: Hemolytic effect on human red blood cells when dispersed in Pluronic F-68 at the concentration of 20 g/5 g per L. The class given is functional. A digest of the protocol: as §4
The test system of series [29] is Mus musculus. The series can be described thus: Toxicity in mice when dispersed in Pluronic F-68 in […] aqueous NaCl of 0.1 g and at the concentration of 2,mg/Kg body weight. The class given is functional. In a few lines:
as §1

Series [30] can be described thus: Hemolytic effect on human red blood cells when dispersed in Pluronic F-68 at the concentration of 10 g/2.5g per L. The class given is functional. In a few lines:
as §4

Series [31] can be described thus: Hemolytic effect on human red blood cells when dispersed in Pluronic F-68 at the concentration of 10 g/5g per L. It is filed as functional. A digest of the protocol:
as §4

Series [32] has as its system Mus musculus. The series can be described thus: Toxicity in mice when dispersed in Pluronic F-68 in […] aqueous NaCl of 0.1 g at the concentration of 2,mg/Kg body weight. It is filed as functional. A digest of the protocol:
as §1

Series [33] can be described thus: Hemolytic effect on human red blood cells when dispersed in Pluronic F-68 at the concentration of 20 g/1 g per L. The class given is functional. In a few lines:
as §4

Series [34] can be described thus: Percent hemolysis for an erythrocyte suspension at 1% hemocrait at the concentration of 1 g/0.05 g per L. It is filed as functional, Homo sapiens. A digest of the protocol:
as §3

The test system of series [35] is Mus musculus. The series can be described thus: Toxicity in mice when dispersed in Pluronic F-68 in […] aqueous NaCl of 20 g/10 g per L at the concentration of 443 mg/kg body weight. The class given is functional. In a few lines: as §1
Series [36] can be described thus: Hemolytic effect on human red blood cells when dispersed in Pluronic F-68 at the concentration of 1 g/0.05 g per L. It is filed as functional. A digest of the protocol: as §4
Series [37] can be described thus: Percent hemolysis for an erythrocyte suspension at 1% hemocrait at the concentration of 1 g/L. It is filed as functional, Homo sapiens. A digest of the protocol:
as §3

By solubility is commonly meant how much of the substance goes into solution per volume. The low end stands for little dissolved substance, the high end for much dissolved substance.

Values after ≈ are worked out from the molar mass of the structure shown. Bounds are passed on as bounds.

Turning to `OCC(O)C(O)C(O)COC/C=C/C(F)(F)C(F)(F)C(F)(F)C(F)(F)C(F)(F)C(F)(F)C(F)(F)C(F)(F)F` (stereo not given), the results for the Survival ratio in the series on Mus musculus [1], with Mus musculus [11] and in the series with Mus musculus [13] were 5, 8 and 10, respectively. Besides, the Viability is listed as 97% in series [2] and 98% in series [3]. The compound further returned a solubility in [4] of 50 µg/mL (≈ 81.9 µM). The Hemolysis in [5], in [6], in series [8] and in series [10] was 0% each time. Also, the figures for the Resowing in [7] and in series [15] were 115% and 100%, respectively. Also, the Activity in [9] is listed as 65.6 mM; in series [14], 16.4 mM; in [17], 32.8 mM. The Growth amounted to 78% in series [12] and 108% in [16].

Consider `O=C(CCC(F)(F)C(F)(F)C(F)(F)C(F)(F)C(F)(F)C(F)(F)C(F)(F)C(F)(F)F)OCC(O)C(O)C(O)CO` (stereo not given), for which the solubility in [4] was less than 10 µg/mL.

In the case of `OCC(O)C(O)C(O)COC/C=C/C(F)(F)C(F)(F)C(F)(F)C(F)(F)C(F)(F)C(F)(F)F` (stereo not given), the Survival ratio in the series on Mus musculus [18] worked out at 10; with Mus musculus [26], 0; in the series on Mus musculus [27], 8; with Mus musculus [29] it was 10. The Viability in series [2] was 80%; in series [22] it was 98%; in series [23], 93%. The Growth is listed as 78% in series [19], 23% in [12] and 86% in series [25]. In addition, the Resowing in series [20] is recorded as 105%; in [21], 95%; in series [15], 96%. For the same compound, in [4], the solubility was less than 1000 µg/mL. The values for the Activity in [24], in [28] and in [30] were 78.4 mM, 39.2 mM and 19.6 mM, respectively.

Take `O=C(CCC(F)(F)C(F)(F)C(F)(F)C(F)(F)C(F)(F)F)OCC(O)C(O)C(O)CO` (stereo not given): the solubility in [4] turned out to be 500 µg/mL (≈ 1050 µM).

Take `OCC(O)C(O)C(O)COC/C=C/C(F)(F)C(F)(F)C(F)(F)C(F)(F)F` (stereo not given): the values for the Activity in series [31], in series [33] and in series [36] were 24.4 mM, 48.7 mM and 2.4 mM, respectively. Further, the results for the Survival ratio in the series with Mus musculus [32] and in the series on Mus musculus [35] were 10 and 9, respectively. Also, the figures for the Viability in [2] and in series [23] were 87% and 95%, respectively. Further, the values for the Growth in series [19] and in [12] were 125% and 32%, respectively. Also, the Hemolysis in [34] and in series [37] was 0% in each case. Further, the Resowing was found to be 105% in series [20] and 106% in series [15]. The solubility in series [4] is less than 5000 µg/mL.
